Measured values: ChEMBL document CHEMBL1133845, “N-propargyl-2-alkynylbenzothiazolium aza-enediynes: role of the 2-alkynylbenzothiazolium functionality in DNA cleavage” (Bioorg Med Chem Lett, 2001)

Assay: Normalized percent cleavage of DNA from cleavage reactions (20 h) containing 100 μM compound and 50 μM (bp) supercoiled DNA at pH 9.0 in 20 mM TRIS buffer
Procedure, shortened: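 Supercoiled ΦX174 DNA (50 μM bp) incubated with 100 μM compound in 20 mM TRIS, pH 9, for 20 h at 37 °C. Relaxed circular (Form II) and linear (Form III) DNA resolved on agarose gel and expressed as normalized percent cleavage. Mean ± SD over separate determinations.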

Row | DNA cleavage | Structure (SMILES)
1 | 48% | C[n+]1c(C#Cc2ccccc2)sc2ccccc21
2 | 42% | C#CC[n+]1c(C#Cc2ccc(C)cc2)sc2ccccc21
3 | 7% | C#CC[n+]1c(C#C[Si](C(C)C)(C(C)C)C(C)C)sc2ccccc21

More lines, now with the values behind:

Row | Structure (SMILES) | DNA cleavage
4 | C#CC[n+]1c(C#C[Si](C)(C)C)sc2ccccc21 | 33%
5 | C(#Cc1nc2ccccc2s1)c1ccccc1 | 0%
6 | C#CC[n+]1c(C#Cc2ccccc2)sc2ccccc21 | 40%
